Compound activity as filed in PubChem.
SIRT5 block – SIRT5 desuccinylase inhibitors, primary screen, biochemical, fluorescence imaging, single point, set 5; Purified SirT5, succinyl-peptide AMC, trypsin-coupled fluorescence; inhibition, % at 15 µM; actives 1.1% (n = 330,000); AID 652115, 2013; in the data active = inhibition above about 15%; inconclusive = no clear call, values can overlap the other calls
Target sequence (Q9NXA8 whole entry, looked up): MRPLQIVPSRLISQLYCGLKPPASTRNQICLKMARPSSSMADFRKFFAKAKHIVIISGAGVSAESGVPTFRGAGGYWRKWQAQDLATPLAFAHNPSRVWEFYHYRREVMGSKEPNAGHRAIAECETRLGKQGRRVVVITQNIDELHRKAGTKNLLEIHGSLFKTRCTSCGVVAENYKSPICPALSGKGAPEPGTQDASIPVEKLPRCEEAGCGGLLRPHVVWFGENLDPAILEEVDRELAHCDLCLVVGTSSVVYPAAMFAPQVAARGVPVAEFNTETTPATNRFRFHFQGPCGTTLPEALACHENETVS
S100A4 MyoIIA – inhibitors of S100A4-myosin IIA peptide binding, primary screen, biochemical, fluorescence polarization, TAMRA-MyoIIA peptide. Protein S100-A4 (Homo sapiens), P26447. inhibition, % at 10.7 µM. actives 0.14% (n = 360,000);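 active = mean inhibition of at least 70% across replicates, with every replicate also reaching that level; inconclusive = mean inhibition reaches 70% but some replicates fall short; inactive = mean inhibition below 70%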
Target sequence (P26447 whole entry, looked up): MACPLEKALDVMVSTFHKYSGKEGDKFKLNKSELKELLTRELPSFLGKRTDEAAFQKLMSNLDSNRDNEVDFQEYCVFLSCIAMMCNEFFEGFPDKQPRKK
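System – human S100A4 monomer protein, biochemical binding assay · Buffer or medium – Calcium-containing HEPES buffer, pH 7.2 · Timing – 5 min between mix addition and reading · Also added – TAMRA-labelled myosin IIA heavy-chain peptide probe, 5 nM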
DENV2 CPE rescue – inhibitors of DENV2 cytopathic effect, primary screen, cell-based, plate reader, single concentration; DENV2-infected cells, cytopathic effect rescue; CPE inhibition, % at 9.99 µM; actives 1.7% (n = 350,000); in the data active = CPE inhibition above about 20%, passing the limit was not always enough; inconclusive = no clear call, values can overlap the other calls; tested in BHK-21 cells;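 also: 0% = median of neutral control wells and 100% = median of positive control wells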
PGC1a acetyl inh – inhibitors of PGC1a acetylation signal, primary screen, cell-based, U2OS, AlphaScreen, inhibitor mode. actives 0.17% (n = 350,000). AID 651687, 2012. inhibition, % at 15.6 µM. AlphaScreen anti-acetyl-lysine; with virally co-expressed GCN5 acetyltransferase;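 active = every replicate shows inhibition of at least 40%; inconclusive = mean inhibition at least 40% but some replicate below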;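 also: 0% = neutral control wells and 100% = positive control wells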
Statin myotox sup – suppressors of statin myotoxicity in C2C12 myotubes, primary screen, cell-based, single point, plate reader; C2C12 myotubes + simvastatin, ATP luminescence, 48 h; scaled: DMSO 0, geranylgeraniol control 100; rescue of ATP level, % at 7.49 µM; actives 0.78% (n = 330,000);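 active = mean ATP rescue above about 67%, or every replicate alone reaching that limit, limit read from the data, passing the limit was not always enough; inconclusive = no clear call, values can overlap the other calls; inactive = mean under the limit and some replicate under it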;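 also: myotubes were challenged with 10 µM simvastatin during compound exposure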
The depositor's hits bear a star; ? = inconclusive; / = not tested or not shown. Shown are actives, neighbours in structure and some others; about 2.9% of the full set was active somewhere.

SMILES	SIRT5 block	S100A4 MyoIIA	DENV2 CPE rescue	PGC1a acetyl inh	Statin myotox sup
Cc1cccc(OCCCN2CCC(C(O)(c3ccccc3)c3ccccc3)CC2)c1	0	2	34*	/	/
C[C@H](O)C#Cc1ccc2c(c1)O[C@H](CN(C)C(=O)CN(C)C)[C@H](C)CN([C@H](C)CO)S2(=O)=O	6	1	42*	6	/
Cn1c(C(=O)N/N=C/c2ccccc2)cc2ccccc21	-4	-7	88*	7	0
CCN(C[C@@H]1N[C@H](CO)[C@H]1c1ccc(-c2ccc(F)cc2)cc1)C(=O)COC	2	-5	19	15	-9
CCOC(=O)C1(CC2CC2)CCN(Cc2cn[nH]c2-c2cccc(F)c2)CC1	17*	6	/	/	/
Cc1ccc(S(=O)(=O)Nc2ccc3c(c2)C(=O)N([C@H](C)CO)C[C@H](C)[C@H](CN(C)Cc2ccc(C(F)(F)F)cc2)OCCCC[C@H](C)O3)cc1	32*	5	-26	29	/
O=C(Nc1ccc(S(=O)(=O)NC2=NCCCCC2)cc1)c1cccs1	5	1	65*	-9	33
COc1ccc(N(C(=O)c2ccn[nH]2)C(C(=O)NC(C)(C)C)c2ccc(F)cc2)cc1 (centres undefined)	/	/	/	-3	88*
CO[C@H]1CN(C)C(=O)c2cc(NS(C)(=O)=O)ccc2OC[C@H](C)N(C(=O)c2ccc3c(c2)OCO3)C[C@@H]1C	/	1	42*	1	-12
CN(C)C(=O)c1cccc(-c2ccc3c(c2)[C@H]2[C@H](CCN2C(=O)c2ccccc2)[C@@H](CO)N3C)c1	15*	33	-8	-8	-3
O=C(C[C@H]1CC[C@H](NC(=O)c2ccccc2)[C@@H](CO)O1)Nc1ccc(-c2ccccc2)cc1	0	0	-3	5	21
COc1ccc2c3c([nH]c2c1)[C@@H](CO)N(Cc1cccc(F)c1)CC31CN(Cc2ccccn2)C1	0	-1	39*	/	/
C[C@H]1CN([C@@H](C)CO)C(=O)Cc2cc(N(C)C)ccc2O[C@H]1CN(C)Cc1ccc(C(F)(F)F)cc1	/	0	?	3	-88
CC(c1nc2ccccc2c(=O)[nH]1)N1CCN(C)CC1 (centres undefined)	/	/	/	-15	117*
CCc1ccccc1N(C(=O)c1ccco1)C(C(=O)NC1CCCC1)c1cccnc1 (centres undefined)	-5	3	54*	-3	4
COc1ccc(S(=O)(=O)N(C)C[C@@H]2OCCCC[C@H](C)Oc3ccc(NS(=O)(=O)c4ccccc4)cc3C(=O)N([C@H](C)CO)C[C@@H]2C)cc1	8	2	?	6	/
C[C@@H]1CN([C@H](C)CO)C(=O)c2cc(C#CC(C)(C)O)cnc2O[C@H]1CN(C)C(=O)C1CCC1	-1	15	5	2	6
COc1cccc(S(=O)(=O)N(C)C[C@H]2Oc3cc(C4=CCCCC4)ccc3S(=O)(=O)N([C@H](C)CO)C[C@H]2C)c1	/	/	/	-7	-35
CCOc1ccc(C(=O)COC(=O)C2CCN(c3ccc(C(F)(F)F)cn3)CC2)cc1	-5	0	74*	/	7
COc1ccc(NC(=O)N(C)C[C@H]2Oc3c(NC(=O)CCCCCC(=O)Nc4ccccc4N)cccc3C(=O)N([C@H](C)CO)C[C@@H]2C)cc1	3	4	8	-8	/
C[C@@H]1CN([C@H](C)CO)C(=O)Cc2cc(NS(=O)(=O)c3ccc(Cl)cc3)ccc2O[C@H]1CN(C)CC1CC1	1	-27	-4	0	8
COc1ccc(NC(=O)N2CC(=O)N3[C@H](CO)[C@H](c4ccc(C#CCC5CCCC5)cc4)[C@@H]3C2)cc1	2	-2	-7	-7	/
C[C@H](O)C#Cc1cnc2c(c1)C(=O)N([C@@H](C)CO)C[C@H](C)[C@@H](CN(C)C(=O)c1ccc(F)cc1)O2	6	-1	2	3	-6
C[C@H]1CN([C@@H](C)CO)C(=O)c2cc(NC(=O)Nc3ccc(C(F)(F)F)cc3)ccc2O[C@@H]1CN(C)C(=O)Nc1ccc2c(c1)OCO2	-3	-2	3	-2	54
CN=C(Nc1cc(C)nn1-c1ccccc1)c1ccccc1F	16*	-3	-1	-7	-5
SMILES	SIRT5 block	S100A4 MyoIIA	DENV2 CPE rescue	PGC1a acetyl inh	Statin myotox sup
CC(NC(=O)CN1CCCC1)c1ccccc1 (centres undefined)	/	-2	24*	0	2
C[C@H](CO)N1C[C@H](C)[C@@H](CN(C)Cc2ccc(C(F)(F)F)cc2)Oc2ccc(NC(=O)C3CCCCC3)cc2CC1=O	3	5	42*	-5	71*
COc1ccc2c3c(n(C)c2c1)[C@@H](CO)NCC31CN(Cc2cc(F)ccc2F)C1	/	/	31*	-9	/
Cc1noc(C)c1NC(=O)N(C)C[C@@H]1OCCCC[C@@H](C)Oc2ccc(NC(=O)c3ccccc3)cc2C(=O)N([C@H](C)CO)C[C@@H]1C	-7	13	5	7	/
Nc1ccccc1O	/	/	/	-11	-4
C[C@@H]1CN([C@@H](C)CO)S(=O)(=O)c2ccc(/C=C/c3ccccc3)cc2O[C@@H]1CN(C)C(=O)NC1CCCCC1	28*	-13	-11	8	15
C/C=C/c1ccc([C@@H]2[C@H](CO)N(C(C)=O)C23CN(S(C)(=O)=O)C3)cc1	5	4	-3	-4	/
Cc1ccc(S(=O)(=O)N(C)C[C@H]2Oc3c(NS(=O)(=O)c4ccc(Cl)cc4)cccc3C(=O)N([C@@H](C)CO)C[C@H]2C)cc1	3	-14	74*	-8	-11
O=C(CN1CCOCC1)N1[C@@H](CO)[C@@H]2c3ccccc3NC[C@@H]21	4	65	-1	7	-4
CC1C(=O)N(Cc2cn(CCC3OCCO3)nn2)CCS(=O)(=O)N1Cc1ccc(-c2cccc(N(C)C)c2)cc1 (centres undefined)	2	-23	21*	6	-10
COc1cc(-c2ccc(Nc3ccccc3C(=O)O)c(OC)c2)ccc1Nc1ccccc1C(=O)O	30*	-3	10	7	13
CCCNC(=O)Nc1ccc2c(c1)C(=O)N(C)C[C@@H](OC)[C@H](C)CN(C(=O)C1CCC1)[C@H](C)CO2	0	6	-10	/	6
Oc1cccc(Nc2ccccc2)c1	/	3	28*	-10	15
O=C(O)[C@@H]1[C@@H](CO)[C@@H]2Cn3c(ccc(/C=C/c4ccccc4)c3=O)[C@@H]2N1C(=O)c1cnccn1	2	34	-12	/	-7
